Shown are actives, neighbours in structure and some others; about 1.8% of the full set was active somewhere.
eIF4H FP inh = inhibitors of RNA binding by human eIF4H; Q15056; eIF4H fluorescence polarization binding assay; inhibition, % at 35 µM; hit rate 0.94% among 290,000;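 further: calls also rest on retests at 20 µM and on dose response follow-up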
HCV core dimer = HCV core protein dimerization inhibition | TR-FRET GST/Flag-core106 dimerization, 1536-well | inhibition, % at 5 µM | hit rate 0.33% among 300,000 | AID 1899;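 active means inhibition above the mean of all tested compounds plus 3 SD, set per screening campaign, cut at about 45% in these data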
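Assay system: Tagged HCV core106 pair (GST and Flag) | Buffer or medium: KF-containing HEPES buffer, pH 7.45, DTT, CHAPS, BSA | Also added: Eu donor and XL665 acceptor anti-tag antibodies | Dosing: One concentration, 5 µM, in 0.5% DMSO | Timing: 4 h at 22.5 °C | Technique: TR-FRET 671 and 617 nm emission | Repeats: Singlicate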
SUMO HTRF inh = SUMOylation inhibition; HTRF SUMOylation assay, SAE1/SAE2 + UBC9, in vitro; P63279; inhibition, % at 35 µM; hit rate 0.36% among 290,000; AID 2006; in the data active means inhibition above about 50%, passing the limit was not always enough
eIF4E 4G PPI = inhibitors of eIF4E and eIF4G interaction in translation initiation. P63073+Q04637. TR-FRET eIF4E-eIF4GI(517-606) binding, 2 h. inhibition, % at 21.7 µM. hit rate 0.37% among 220,000. AID 782;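 active means inhibition above about 30%, limit read from the data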;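 further: 0% = full FRET control wells and 100% = background wells lacking eIF4GI fragment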
PABP1 MLLE inh = inhibitors of microRNA-mediated deadenylation, human PABP1 MLLE binding. P11940. inhibition, % at 20 µM. GST-MLLE / FITC-PAM2 fluorescence polarization. hit rate 0.36% among 360,000; in the data active means inhibition above about 35%, passing the limit was not always enough;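 further: plate controls were DMSO wells with GST-MLLE for no effect and wells lacking GST-MLLE protein for full effect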
Target sequence (P11940 whole entry, looked up): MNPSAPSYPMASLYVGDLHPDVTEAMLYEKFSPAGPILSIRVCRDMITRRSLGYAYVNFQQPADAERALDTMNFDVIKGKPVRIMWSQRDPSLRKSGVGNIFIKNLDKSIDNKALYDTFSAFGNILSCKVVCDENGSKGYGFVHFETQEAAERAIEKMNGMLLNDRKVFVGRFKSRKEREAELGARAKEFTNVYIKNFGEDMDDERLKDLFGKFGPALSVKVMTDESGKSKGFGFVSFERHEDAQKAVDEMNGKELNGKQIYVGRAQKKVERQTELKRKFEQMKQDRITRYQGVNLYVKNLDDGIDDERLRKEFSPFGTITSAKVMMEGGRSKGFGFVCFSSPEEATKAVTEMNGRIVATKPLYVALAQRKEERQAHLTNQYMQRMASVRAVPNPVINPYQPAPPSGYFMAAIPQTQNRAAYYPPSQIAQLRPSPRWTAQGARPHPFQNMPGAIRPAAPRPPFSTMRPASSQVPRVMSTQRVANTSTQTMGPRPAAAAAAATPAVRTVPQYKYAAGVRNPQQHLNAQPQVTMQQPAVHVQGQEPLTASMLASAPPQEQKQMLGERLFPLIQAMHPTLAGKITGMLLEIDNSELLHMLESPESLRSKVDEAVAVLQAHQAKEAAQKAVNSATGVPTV
PABP FP inh = PABP-poly(A) binding inhibition. P11940. PABP-poly(A) RNA binding, fluorescence polarization. calls only at 35 µM. hit rate 1% among 290,000. AID 2014;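 further: calls also rest on retests at 20 µM and on dose response follow-up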
Active calls of the source: *. Unless noted, how the calls were made is not given here.

`Cc1cc(C)c2c(=O)c(C#N)coc2c1` gave eIF4H FP inh -8.2, HCV core dimer 4.8, SUMO HTRF inh 36.0, eIF4E 4G PPI 2.3, PABP1 MLLE inh 38.7* and PABP FP inh inactive.
Screening COc1cc(C(=S)N2CCCC2)ccc1O returned eIF4H FP inh 1.7, HCV core dimer 1.6, SUMO HTRF inh -3.6, eIF4E 4G PPI -1.1, PABP1 MLLE inh 40.3* and PABP FP inh inactive.
For O=C(CCCN1C(=O)/C(=C\c2ccco2)SC1=S)Nc1ccc2ccccc2c1 the results were eIF4H FP inh 78.5*, HCV core dimer 46.1*, SUMO HTRF inh 21.6, eIF4E 4G PPI 4.4, PABP1 MLLE inh -11.4 and PABP FP inh active.
For COc1ccc(CN(C(=O)Cn2nnc(-c3ccc(C)o3)n2)C(C(=O)NCC2CCCO2)c2ccco2)cc1 (stereo not drawn) the results were eIF4H FP inh -7.2, HCV core dimer 5.6, SUMO HTRF inh -8.1, eIF4E 4G PPI 2.1, PABP1 MLLE inh 2.6 and PABP FP inh inactive.
`O=C(O)C(O)Cc1c[nH]c2ccccc12` (stereo not drawn) gave eIF4H FP inh 2.5, HCV core dimer -2.2, SUMO HTRF inh 5.6, eIF4E 4G PPI -2.0, PABP1 MLLE inh -10.7 and PABP FP inh inactive.
`Clc1ccc(C2=CC(c3ccco3)n3ncnc3N2)cc1` (stereo not drawn) gave eIF4H FP inh inconclusive, HCV core dimer -2.2, SUMO HTRF inh 23.3, eIF4E 4G PPI 8.8, PABP1 MLLE inh 159.8 and PABP FP inh active.
`c1coc(-c2nc3ccccc3nc2-c2ccco2)c1` gave eIF4H FP inh 102.1*, HCV core dimer 9.5, SUMO HTRF inh 46.2, PABP1 MLLE inh 32.0 and PABP FP inh active.
Screening Cn1ccnc1CN1CCCCC1C(=O)Nc1ccc(Oc2cccnc2)cc1 (stereo not drawn) returned eIF4H FP inh -1.4, HCV core dimer -7.3, SUMO HTRF inh -14.4, PABP1 MLLE inh -15.2 and PABP FP inh inactive.
Screening Cc1cc(C)c2cc3c(ccn3C3OC[C@H](O)[C@H](O)[C@H]3O)cc2n1 (stereo partly drawn) returned eIF4H FP inh 32.9*, HCV core dimer -5.3, SUMO HTRF inh 38.3, eIF4E 4G PPI -17.7, PABP1 MLLE inh 49.1* and PABP FP inh active.
For CCOC(=O)[C@H]1[C@H]2COc3ccc(Br)cc3[C@H]2N2C(=O)CN(Cc3ccc(C)cc3)C(=O)[C@@]12C the results were PABP1 MLLE inh 46.8*.
`O=C(CCCN1C(=O)S/C(=C\c2ccccc2)C1=O)NNC(=O)c1ccccc1O` gave eIF4H FP inh 1.2, HCV core dimer 5.9, SUMO HTRF inh -2.9, eIF4E 4G PPI 0.4, PABP1 MLLE inh -18.7 and PABP FP inh inactive.
Screening O=C(CN1C(=O)S/C(=C\c2ccccc2)C1=O)NNC(=O)c1ccccc1O returned eIF4H FP inh 7.4*, HCV core dimer 0.6, eIF4E 4G PPI 2.8, PABP1 MLLE inh 5.0 and PABP FP inh active.
Screening CC(C)n1c(=S)[nH]c2scc(-c3cccs3)c2c1=O returned eIF4H FP inh 50.5, HCV core dimer 65.1*, SUMO HTRF inh 24.2, eIF4E 4G PPI 41.9*, PABP1 MLLE inh 2.5 and PABP FP inh inconclusive.
`c1cncc(-c2nn3c(Cn4nnc5ccccc54)nnc3s2)c1` gave eIF4H FP inh -2.2, HCV core dimer 1.9, SUMO HTRF inh 5.6, eIF4E 4G PPI 0.6, PABP1 MLLE inh 32.9 and PABP FP inh inactive.
O=C(Nc1ccc(OC(F)(F)F)cc1)C1CCCN(S(=O)(=O)c2cnc[nH]2)C1 (stereo not drawn) was read as eIF4H FP inh -0.4, HCV core dimer -2.3, SUMO HTRF inh 0.7, PABP1 MLLE inh -2.7 and PABP FP inh inactive.
`COc1ccc(S(=O)(=O)NCC(c2ccc(F)cc2)N2CCOCC2)cc1Br` (stereo not drawn) gave PABP1 MLLE inh 15.2.
Screening COC(=O)C1=C(C)N(Cc2ccccc2)C(=NCCc2cccnc2)N[C@H]1c1ccc(Br)cc1 returned PABP1 MLLE inh -107.1.
Cc1ccccc1C(=O)NN(C)c1nc2ccccc2nc1C(F)(F)F was read as eIF4H FP inh 2.6, HCV core dimer 4.0, SUMO HTRF inh 4.7, eIF4E 4G PPI -3.1, PABP1 MLLE inh 2.2 and PABP FP inh inactive.
`COc1cc(CCC(=O)Nc2ccc(S(=O)(=O)NC3=NCCCCC3)cc2)cc(OC)c1OC` gave eIF4H FP inh active, HCV core dimer 1.1, SUMO HTRF inh 20.3, eIF4E 4G PPI 1.6, PABP1 MLLE inh -79.7 and PABP FP inh inactive.
For CC1Cc2ccccc2N1C(=O)CN1C(=O)NC(C)(c2ccc3c(c2)OCCO3)C1=O (stereo not drawn) the results were eIF4H FP inh 0.5*, HCV core dimer 2.8, SUMO HTRF inh -4.0, eIF4E 4G PPI 6.9, PABP1 MLLE inh -41.8 and PABP FP inh active.
`COC(=O)c1scc2c(=O)cc(C(F)(F)F)[nH]c12` gave eIF4H FP inh 48.4, HCV core dimer -8.4, SUMO HTRF inh 37.3, eIF4E 4G PPI -2.4, PABP1 MLLE inh 55.6* and PABP FP inh inactive.
`Cc1sc(NC(=S)Nc2ccc(F)cc2)c(C(N)=O)c1C` gave eIF4H FP inh 3.5, HCV core dimer 6.7, SUMO HTRF inh 19.6, eIF4E 4G PPI -3.1, PABP1 MLLE inh 34.8* and PABP FP inh inactive.
COCc1cc(=O)n2[nH]c(-c3cccs3)cc2n1 was read as eIF4H FP inh 1.1, HCV core dimer 0.3, SUMO HTRF inh 19.3, eIF4E 4G PPI -0.3, PABP1 MLLE inh 13.3 and PABP FP inh inactive.
`CCCCc1ccc(-c2csc(/C(C#N)=C\c3ccco3)n2)cc1` gave eIF4H FP inh 55.2*, HCV core dimer 3.7, SUMO HTRF inh 28.8, eIF4E 4G PPI 0.3, PABP1 MLLE inh -61.7 and PABP FP inh inactive.
Screening COc1ccc(NC(=O)CSc2nnc(-c3ccccc3C)n2N)cc1 returned eIF4H FP inh 0.3, HCV core dimer 0.0, SUMO HTRF inh 12.2, eIF4E 4G PPI 1.1, PABP1 MLLE inh 37.2* and PABP FP inh inactive.
O=C(Nc1ccccc1-c1ccccc1)c1ccccc1 was read as eIF4H FP inh -5.4, HCV core dimer -2.6, SUMO HTRF inh 2.9, PABP1 MLLE inh -8.5 and PABP FP inh inactive.
For N#CC1=C(N)SC(N)=C(C#N)C1c1cccc(O)c1 the results were eIF4H FP inh 74.2*, HCV core dimer 11.2, SUMO HTRF inh 23.6, eIF4E 4G PPI 1.2, PABP1 MLLE inh -71.5 and PABP FP inh active.
Screening Cc1cc(C)c(NC(=O)NC(=O)c2ccc(F)cc2)c(C)n1 returned eIF4H FP inh 76.5*, HCV core dimer 3.6, SUMO HTRF inh 16.8, eIF4E 4G PPI -3.9, PABP1 MLLE inh 3.8 and PABP FP inh active.
For COc1ccc2cc(CO)c3cc(OC)c(OC)cc3c2c1 the results were PABP1 MLLE inh 7.4.
Screening Cc1ccoc1C(=O)N1CCN(C(=O)c2occc2C)CC1 returned eIF4H FP inh 2.3, HCV core dimer -2.5, SUMO HTRF inh -4.3, PABP1 MLLE inh -3.8 and PABP FP inh inactive.

Compound activity deposited in PubChem BioAssay by several laboratories.
